This is an account of results in ChEMBL document CHEMBL1121994, “Ammonium 7H-purin-6-yl 1-Thio-beta-D-glucopyranosiduronate, a latent, selective anticancer agent” (J Med Chem, 1982).

What all share (format): ADME
A short description of data set [1]: Maximum velocity was determined at pH 3.38. Put shortly:
(§1)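 Bovine β-glucuronidase in 0.1 M potassium acetate buffer, μ = 0.1 M (KCl), 30 °C. Substrate 4.0×10⁻⁴ to 4.8×10⁻³ M final. Enzyme (30 FU; 42 000 FU when substrate was given in Me₂SO) was added after 20 min; at pH 3.38 the substrate was also added after 20 min. Initial rates came from ΔA/min at 324 nm (Δε = 2×10⁴ M⁻¹cm⁻¹), in duplicate. Vmax was normalized per Fishman unit.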

Data set [2] in a line: Maximum velocity was determined at pH 4.4. The method, boiled down:
as §1

The species named for data set [3] is Bos taurus. Description: Michaelis constant for hydrolysis catalyzed by Bovine Liver beta-Glucuronidase at pH 5.58. Conditions: cattle. The method, boiled down: as §1
Data set [4] is filed under the species Bos taurus. Description: Michaelis constant for hydrolysis catalyzed by Bovine Liver beta-Glucuronidase at pH 4.40. Conditions: cattle, pH 4.4. Put shortly: as §1
The species entered for data set [5] is Bos taurus. Description: Michaelis constant for hydrolysis catalyzed by Bovine Liver beta-Glucuronidase at pH 4.7. Conditions: cattle. The method, boiled down: as §1
Data set [6] is filed under the species Bos taurus. Description: Michaelis constant for hydrolysis catalyzed by Bovine Liver beta-Glucuronidase at pH 3.38. The settings on record: cattle. Put shortly:
as §1

The nature of data set [7]: Maximum velocity was determined at pH 4.7. Put shortly:
as §1

Data set [8] can be described thus: Maximum velocity was determined at pH 5.58. Put shortly: as §1
The nature of data set [9]: Maximum velocity was determined at pH 4.40. The settings on record: pH 4.4. Put shortly:
as §1

As to `NC(=O)C1OC(Sc2[nH]cnc3ncnc2-3)C(O)C(O)C1O` (stereo unspecified), the Vmax is 7.85e-11 in data set [1], 1.24e-10 in data set [2], 9.85e-11 in data set [7] and 8.8e-11 in data set [8]. In addition, the “Vmax / Km” value in data set [3] is 1.04e-8; in [4], 1.06e-8; in data set [5], 1.06e-8; in data set [6] it was 8.8e-9.

As for `N.O=C(O)C1OC(Sc2[nH]cnc3ncnc2-3)C(O)C(O)C1O` (stereo unspecified), the Vmax in [1] is listed as 3.73e-8; in [7], 3.92e-8; in [9] it was 3.95e-8; in data set [8], 2.18e-8. For the same compound, the “Vmax / Km” value in data set [3] came out at 0.0000951; in data set [4], 0.000409; in data set [5] it was 0.000297; in [6], 0.000659.
